# Compound activity: PubChem BioAssay, several laboratories
# This is a sample that favours compounds with a hit; in the whole collection about 2.2% have one here.
# rRNA inh HTS – reduced GFP signal of wild-type E. coli, primary screen, bacterial rRNA inhibitor project, GFP/RFP fluorescence, OD600, single point | E. coli WT GFP vs humanized-ribosome RFP mutants, 24 h; stronger effect = lower value; DMSO median 0, no signal -100 | GFP signal change (wild-type ribosome), % (no concentration beside the values) | actives 1.6% (n = 350,000);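 active = significant combined selectivity score with lowered wild-type GFP, culture density cut under 30%, mutant RFP and density less affected; inactive = any of these conditions unmet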
# CR mimetic SO – reduction of superoxide in aged yeast, primary screen, HTS | actives 0.18% (n = 330,000) | S. cerevisiae aged cells, superoxide DHE fluorescence; stronger effect = lower value | AID 2690, 2010 | superoxide response (% of plate mean), % at 10 µM;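 active = superoxide response under a set limit, about three screen SD below normal, cut at about 65% in these data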;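 also: yeast aged for seven days with compound at 30 °C before DHE staining; 100% = average MFI of all compound-treated wells on the plate with controls excluded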
# Cneo AK release – Cryptococcus neoformans cell lysis inducers, primary screen, AK release luminescence, single concentration; AID 651654, 2012; actives 0.2% (n = 360,000); C. neoformans lysis, adenylate kinase release luminescence, 4 h; normalised: neutral wells 0, clomiphene wells 100; lysis activity, % at 15 µM;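 active = mean lysis activity across replicates of at least 80%, whatever share of replicates individually reach that level; inactive = mean lysis activity below 80%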
#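 read-out = cell lysis signal | test system = log-phase Cryptococcus neoformans yeast cells | input = cells at 5 × 10^6 per mL | medium = fresh YPD growth medium | signal = luminescent adenylate kinase detection reagent | timing = 4 h at 37 °C static, read 1 h later | dosing = single dose | controls = Clomiphene as positive lysis control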
# Mot1-301 SUMO – yeast Mot1-301 growth rescue at high temperature, primary screen, SUMOylation pathway inhibitor project, S. cerevisiae, ATP luminescence, 38.5C | actives 1% (n = 320,000) | S. cerevisiae Mot1-301 growth rescue; percent above DMSO median, 100 means doubled | growth rescue, % at 18.8 µM | AID 2716, 2010;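 active = every valid replicate shows activation above 250% relative to neutral control wells; inactive = the rest, any valid replicate at or below 250%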;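 also: OY570 slx delta 5 strain wells were the positive control but not used for scaling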
# PglD DTNB – C. jejuni PglD acetyltransferase inhibitors, primary screen, biochemical, DTNB colorimetric, single point | purified PglD enzyme, DTNB colorimetric CoA detection | actives 0.098% (n = 360,000) | AID 602405, 2012 | inhibition, % at 12.5 µM; in the data active = inhibition above about 16%, passing the limit was not always enough
# Starred values were filed as active, the others as inactive; · = no result shown.
SMILES,rRNA inh HTS,CR mimetic SO,Cneo AK release,Mot1-301 SUMO,PglD DTNB
CCOc1ccc(N(CC(=O)NC(C(C)C)C(C)C)S(=O)(=O)c2ccc(OC)c(OC)c2)cc1,-30.0*,88.8,·,6.2,·
CC1(C)CC(=O)C(C(=O)c2ccccc2)C(=O)C1,-0.5,107.1,-1.0,-14.6,1.1
COc1ccc(-c2cnc3c(c2)C(=O)N([C@H](C)CO)C[C@H](C)[C@H](CN(C)S(=O)(=O)c2cccc(OC)c2)O3)cc1,1.2,·,·,·,·
CCOC(=O)c1cc(C)n(-c2ccc(Cl)cc2)c1C,-23.3*,106.9,·,2.4,·
O=S(=O)(Cc1ccccc1Cl)N1CCN(Cc2ccc3c(c2)OCO3)CC1,·,83.8,-0.7,277.3*,-2.7
CCCOc1ccccc1/C=C(\C#N)C(=O)Nc1cccc(C)n1,-23.5*,106.9,1.1,-12.2,-3.1
C[C@@H]1CN([C@@H](C)CO)C(=O)CCCn2cc(nn2)CO[C@@H]1CN(C)C(=O)NC1CCCC1,1.2,·,117.2*,·,2.2
CC(=O)N(C)C[C@H]1Oc2cc(C#Cc3cccc(F)c3)ccc2S(=O)(=O)N([C@H](C)CO)C[C@H]1C,-6.3,·,-0.8,·,2.7
CC(=O)c1ccc(N2CCN(C3CCC(C(C)(C)C)CC3)CC2)cc1 (stereo not given),0.3,90.2,-0.8,256.2*,-0.7
CNC(=S)N1N=C(c2cccs2)CC1c1ccc(OC)cc1 (stereo not given),-20.6*,93.5,-5.1,-11.5,8.2
c1ccc(Cn2c(-c3ccccc3)c[n+]3c2SCCC3)cc1,-45.3*,97.2,0.3,3.4,-0.1
CCC(CC)=NNc1ccc([N+](=O)[O-])cc1[N+](=O)[O-],24.4,100.7,·,-0.4,·
NC(=O)NC(c1ccccc1)c1cccc2ccccc12 (stereo not given),-33.4*,86.9,-1.7,-7.8,-1.2
COc1ccc(NC(=O)N(C)C[C@@H]2Oc3ccc(NC(=O)C4CCCCC4)cc3C(=O)N([C@H](C)CO)C[C@H]2C)cc1,3.2,·,2.0,·,3.0
c1ccc(-c2sc3ccccc3c2-c2ccc(OCCN3CCCC3)cc2)cc1,-40.7,82.4,0.3,297.6*,2.4
CCc1cc2c(NCCC(=O)O)ncnc2s1,·,98.6,0.2,-9.5,-2.2
Cc1ccccc1S(=O)(=O)NCC[C@H]1CC[C@@H](NC(=O)C2CCCCC2)[C@H](CO)O1,-5.3,·,-3.9,·,0.7
N#Cc1ccccc1COC(=O)c1cccc(S(=O)(=O)N2CCCC2)c1,-28.9*,103.8,-1.1,7.0,-1.6
Cn1c(CSc2nc3ccc(Br)cc3[nH]2)nc2ccccc21,-21.6*,94.9,0.3,1.4,-0.4
CCOC(=O)NCc1ccc2[nH]c(C)cc2c1,1.8,109.1,136.4*,-8.7,-5.2
Cc1cccc(NC(=O)Nc2ccc(Cl)c(Cl)c2)n1,-26.0*,97.6,0.4,-23.0,-0.8
CCOC(=O)C1CCCN(C(=O)/C=C/c2cc(OC)c(OC)c(OC)c2)C1 (stereo not given),1.1,112.5,·,3.1,·
Cc1ccc(C(=O)Nc2cccc([N+](=O)[O-])c2)cc1S(=O)(=O)Nc1ccc(NC(=O)c2ccccc2)cc1,·,93.9,·,-14.3,·
O=C(CCC(F)(F)F)N1CCCC(N2CCN(c3cccc(Cl)c3)CC2)C1 (stereo not given),-23.5*,88.1,0.3,0.3,-2.4
Cc1cc(C)n(-c2nc(NCCN(C)C)c3c4c(sc3n2)COC(C)(C)C4)n1,-32.0*,100.6,-2.9,8.2,6.6
SMILES,rRNA inh HTS,CR mimetic SO,Cneo AK release,Mot1-301 SUMO,PglD DTNB
COc1ccc(C(CCN2CCN(c3ccccc3)CC2)c2c(O)cc(OC)cc2OC)cc1 (stereo not given),·,102.9,7.6,-14.1,1.0
CCOc1ccc(S(=O)(=O)N2CCN(Cc3ccc4c(c3)OCO4)CC2)cc1Cl,-3.3,107.5,-2.7,386.1*,-2.4
Cc1[nH]n(-c2ccccc2)c(=O)c1C(c1cccc([N+](=O)[O-])c1)c1c(C)[nH]n(-c2ccccc2)c1=O,-45.5*,94.4,·,-7.4,·
CC(=O)N1[C@@H](CO)[C@@H](c2ccccc2)C12CN(C(=O)c1ccccc1)C2,0.3,·,·,·,·
O=C(CCCCCn1c(=S)[nH]c2ccc(N3CCOCC3)cc2c1=O)NCc1ccc(Cl)cc1,-24.5*,98.2,3.4,-11.3,-1.9
CN(C)C(=O)C[C@H]1CC[C@@H]2[C@H](COC[C@H](O)CN2CC2CCOCC2)O1,6.2,·,0.4,·,1.0
CCN(CC(=O)NCc1ccc(F)cc1)CC(=O)Nc1ccccc1-c1ccccc1,-33.2*,104.0,0.9,-13.0,3.6
O=C(c1ccccc1F)N1C[C@H]2[C@@H](c3ccccc31)[C@@H](CO)N2C(=O)Nc1ccccc1,-5.7,·,-0.7,·,1.2
CO[C@@H]1CC[C@H]2CCOc3c(C#N)cccc3C(=O)N(C)C[C@@H](OC)[C@@H](C)C(=O)N(C)C[C@H]1O2,-2.5,·,1.5,·,2.9
O=C(Cc1ccccc1)N/N=C/c1cccnc1,-0.5,95.7,-1.8,313.3*,-3.2
CSc1ccc(-c2nc(CN3CCCCC3c3cccnc3)c(C)o2)cc1 (stereo not given),-21.4*,103.1,·,-10.8,·
N=c1sccn1CC(=O)Nc1ccc(S(N)(=O)=O)cc1,6.4,99.9,-2.1,-10.2,-3.2
CCS(=O)(=O)Nc1ccc2c(c1)C(=O)N(C)C[C@@H](OC)[C@H](C)CN(CCC(F)(F)F)[C@H](C)CO2,-2.7,·,0.9,·,0.5
CCCCCC(=O)NC(=S)Nc1ccc(N2CCOCC2)cc1,-27.5*,88.6,·,-3.1,·
Nc1nc(-c2ccc(-c3ccccc3)cc2)cs1,-25.3*,92.0,·,-33.3,·
CNC(=O)C[C@H]1CC[C@H]2[C@@H](COc3ccc(NC(=O)Nc4ccc(Cl)cc4)cc3C(=O)N2C)O1,3.3,·,-0.3,·,1.8
COc1cccc(NC(=O)N2CC3(C2)[C@@H](c2ccccc2)[C@@H](CO)N3C(=O)C2CC2)c1,-0.3,·,·,·,·
CCC(=O)N[C@H]1CC[C@H](CC(=O)NCC2CCCCC2)O[C@H]1CO,2.3,·,-0.2,·,0.7
COc1cccc(NC(=O)c2cc([N+](=O)[O-])ccc2NC(=O)CNCC2CCCO2)c1 (stereo not given),5.3,64.5*,·,6.6,·
COc1ccc2c(c1OC)C(=O)OC2Nc1nc(-c2cc3cc(Br)ccc3oc2=O)cs1 (stereo not given),-25.9*,96.0,-11.3,-23.8,-3.5
Cc1ccc2nc(C3CCN(S(=O)(=O)c4ccc5ccccc5c4)CC3)[nH]c2c1,-28.8*,87.0,5.9,-9.7,-7.0
CNC(=O)C[C@H]1CC[C@H]2[C@@H](COc3ccc(NC(=O)Nc4ccc(F)c(F)c4)cc3C(=O)N2C)O1,-1.2,·,0.6,·,0.7
